Assay results taken from ChEMBL document CHEMBL1155617, “Cytotoxic constituents of Polyalthia longifolia var. pendula” (J Nat Prod, 2000).
pIC50: −log10 of the molar value. Activity calls are given as the source filed them. The calls are words filed in the database; no cut-off is given here.

Experiments:
Type in all cases: functional, cell-based
[1] = (§1) Cytotoxicity against human HA59T cells by MTS colorimetric assay
Outline: (§2)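 Cells grown in DMEM with 10% fetal calf serum and seeded 24 h before treatment. Viability read by MTS colorimetric assay after 72 h compound exposure. IC50 taken as mean concentration giving 50% growth inhibition from replicate values.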

AGS [2] = experiment: Cytotoxicity against human AGS cells by MTS colorimetric assay; outline: as §2
HepG2 [3] = experiment: Cytotoxicity against human HepG2 cells by MTS colorimetric assay; outline: as §2
DLD-1 [4] = experiment: Cytotoxicity against human DLD1 cells by MTS colorimetric assay; outline: as §2
HA59T [5] = experiment: Cytotoxicity against human HA59T cells upto 30 by MTS colorimetric assay
Outline: (§3)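 Cells grown in DMEM with 10% fetal calf serum, seeded and cultured 24 h, then exposed to test compounds for 72 h. Viability read by MTS colorimetric assay.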

AGS [6] = experiment: Cytotoxicity against human AGS cells upto 30 uM by MTS colorimetric assay; outline: as §3
DLD-1 [7] = experiment: Cytotoxicity against human DLD1 cells upto 30 by MTS colorimetric assay; outline: as §3
HepG2 [8] = experiment: Cytotoxicity against human HepG2 cells upto 30 by MTS colorimetric assay; outline: as §3
HA59T [9] = experiment: as §1; outline: as §2

SMILES	pIC50 [1]	pIC50 (AGS [2])	pIC50 (HepG2 [3])	pIC50 (DLD-1 [4])	Activity (HA59T [5])	Activity (AGS [6])	Activity (DLD-1 [7])	Activity (HepG2 [8])	other results
CC1=CCC[C@@H]2[C@@](C)(CCC3=CC(=O)O[C@@H]3O)[C@H](C)CC[C@@]12C	4.63	4.57	< 4.52	< 4.52	–	–	–	–	–
COc1cc2c(cc1O)[C@@H]1Cc3ccc(O)c(OC)c3CN1CC2	–	–	–	–	inactive	inactive	inactive	inactive	–
COc1cc2c(cc1O)C[C@@H]1NCCc3cc(O)c(OC)c-2c31	–	–	–	–	inactive	inactive	inactive	inactive	–
COc1ccc2c(c1O)-c1nccc(C)c1C2=O	4.66	< 4.52	< 4.52	< 4.52	–	–	–	–	–
c1ccc2c(c1)C[C@H]1NCCc3cc4c(c-2c31)OCO4 [ANONAINE]	4.79	5.07	4.68	4.54	–	–	–	–	–
C[C@@H]1CC[C@@]2(O)[C@H](CC[C@H](O)C2(C)C)[C@@]1(C)CCC1=CC(=O)O[C@@H]1O	–	–	–	–	–	–	–	–	Activity (HA59T [9]): inactive; Activity (AGS [2]): inactive; Activity (HepG2 [3]): inactive; Activity (DLD-1 [4]): inactive
